In ChEMBL document CHEMBL4376901, “Azo-PROTAC: Novel Light-Controlled Small-Molecule Tool for Protein Knockdown” (J Med Chem, 2020):
Blank lines part the entries; values can stand above or below the compound they belong to. Active and inactive are the calls of the source. The calls are words filed in the database; no cut-off is given here.

Experiments:
[1] = biological target: T1, Protein cereblon/Tyrosine-protein kinase ABL1 (Homo sapiens) (UniProt P00519+Q96SW2); experiment: Protac activity at CRBN/ABL in human K562 cells assessed as reduction in ABL protein levels at 100 nM incubated for 24 hrs by Western blot analysis
T1 sequence (P00519 whole entry, looked up): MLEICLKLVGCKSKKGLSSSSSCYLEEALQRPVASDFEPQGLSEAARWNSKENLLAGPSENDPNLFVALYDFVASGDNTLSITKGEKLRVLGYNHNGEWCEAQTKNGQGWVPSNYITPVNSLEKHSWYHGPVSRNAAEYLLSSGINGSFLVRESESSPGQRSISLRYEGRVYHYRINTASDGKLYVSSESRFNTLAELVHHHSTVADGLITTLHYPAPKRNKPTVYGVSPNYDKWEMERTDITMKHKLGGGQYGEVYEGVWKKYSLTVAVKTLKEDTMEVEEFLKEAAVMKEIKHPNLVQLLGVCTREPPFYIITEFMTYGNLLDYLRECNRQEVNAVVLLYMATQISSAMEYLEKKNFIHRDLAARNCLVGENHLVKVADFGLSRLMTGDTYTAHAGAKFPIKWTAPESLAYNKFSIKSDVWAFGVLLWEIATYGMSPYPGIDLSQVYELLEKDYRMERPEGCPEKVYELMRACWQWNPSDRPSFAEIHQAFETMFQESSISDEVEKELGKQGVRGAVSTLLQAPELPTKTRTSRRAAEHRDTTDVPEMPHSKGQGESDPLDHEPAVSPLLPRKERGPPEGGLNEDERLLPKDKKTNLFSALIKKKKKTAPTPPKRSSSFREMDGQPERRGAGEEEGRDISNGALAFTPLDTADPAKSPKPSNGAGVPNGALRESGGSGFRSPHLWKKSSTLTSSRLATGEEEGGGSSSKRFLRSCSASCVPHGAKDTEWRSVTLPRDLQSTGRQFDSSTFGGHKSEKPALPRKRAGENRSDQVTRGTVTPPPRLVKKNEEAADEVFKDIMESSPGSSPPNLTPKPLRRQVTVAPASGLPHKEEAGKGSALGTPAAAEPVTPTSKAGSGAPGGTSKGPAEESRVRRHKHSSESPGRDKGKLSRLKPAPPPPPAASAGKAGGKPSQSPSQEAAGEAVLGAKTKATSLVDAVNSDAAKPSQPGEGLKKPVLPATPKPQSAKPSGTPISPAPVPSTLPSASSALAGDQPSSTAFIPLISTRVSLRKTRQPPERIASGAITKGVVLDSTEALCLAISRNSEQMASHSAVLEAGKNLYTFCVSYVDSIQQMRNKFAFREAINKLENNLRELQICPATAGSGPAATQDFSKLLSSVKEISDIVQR
T1 sequence (Q96SW2 whole entry, looked up): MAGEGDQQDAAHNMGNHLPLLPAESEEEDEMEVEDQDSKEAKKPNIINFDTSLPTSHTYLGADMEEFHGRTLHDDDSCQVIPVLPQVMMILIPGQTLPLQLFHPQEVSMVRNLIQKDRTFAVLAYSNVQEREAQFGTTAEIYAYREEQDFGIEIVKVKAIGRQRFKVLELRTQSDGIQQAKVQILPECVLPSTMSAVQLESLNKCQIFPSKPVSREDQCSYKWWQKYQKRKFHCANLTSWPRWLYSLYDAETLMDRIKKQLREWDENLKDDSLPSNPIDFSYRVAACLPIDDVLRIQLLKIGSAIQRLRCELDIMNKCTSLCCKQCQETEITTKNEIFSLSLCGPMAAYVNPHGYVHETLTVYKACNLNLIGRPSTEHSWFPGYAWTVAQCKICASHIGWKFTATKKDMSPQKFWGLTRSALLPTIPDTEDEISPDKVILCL

[2] = biological target: T2, Protein cereblon/Tyrosine-protein kinase ABL1/Breakpoint cluster region protein (Homo sapiens) (UniProt P00519+P11274+Q96SW2); experiment: Protac activity at CRBN/BCR-ABL in human K562 cells assessed as reduction in BCR-ABL protein levels at 100 nM incubated for 24 hrs by Western blot analysis
T2 sequence (P00519 whole entry, looked up): as the sequence (P00519 whole entry, looked up) above
T2 sequence (P11274 whole entry, looked up): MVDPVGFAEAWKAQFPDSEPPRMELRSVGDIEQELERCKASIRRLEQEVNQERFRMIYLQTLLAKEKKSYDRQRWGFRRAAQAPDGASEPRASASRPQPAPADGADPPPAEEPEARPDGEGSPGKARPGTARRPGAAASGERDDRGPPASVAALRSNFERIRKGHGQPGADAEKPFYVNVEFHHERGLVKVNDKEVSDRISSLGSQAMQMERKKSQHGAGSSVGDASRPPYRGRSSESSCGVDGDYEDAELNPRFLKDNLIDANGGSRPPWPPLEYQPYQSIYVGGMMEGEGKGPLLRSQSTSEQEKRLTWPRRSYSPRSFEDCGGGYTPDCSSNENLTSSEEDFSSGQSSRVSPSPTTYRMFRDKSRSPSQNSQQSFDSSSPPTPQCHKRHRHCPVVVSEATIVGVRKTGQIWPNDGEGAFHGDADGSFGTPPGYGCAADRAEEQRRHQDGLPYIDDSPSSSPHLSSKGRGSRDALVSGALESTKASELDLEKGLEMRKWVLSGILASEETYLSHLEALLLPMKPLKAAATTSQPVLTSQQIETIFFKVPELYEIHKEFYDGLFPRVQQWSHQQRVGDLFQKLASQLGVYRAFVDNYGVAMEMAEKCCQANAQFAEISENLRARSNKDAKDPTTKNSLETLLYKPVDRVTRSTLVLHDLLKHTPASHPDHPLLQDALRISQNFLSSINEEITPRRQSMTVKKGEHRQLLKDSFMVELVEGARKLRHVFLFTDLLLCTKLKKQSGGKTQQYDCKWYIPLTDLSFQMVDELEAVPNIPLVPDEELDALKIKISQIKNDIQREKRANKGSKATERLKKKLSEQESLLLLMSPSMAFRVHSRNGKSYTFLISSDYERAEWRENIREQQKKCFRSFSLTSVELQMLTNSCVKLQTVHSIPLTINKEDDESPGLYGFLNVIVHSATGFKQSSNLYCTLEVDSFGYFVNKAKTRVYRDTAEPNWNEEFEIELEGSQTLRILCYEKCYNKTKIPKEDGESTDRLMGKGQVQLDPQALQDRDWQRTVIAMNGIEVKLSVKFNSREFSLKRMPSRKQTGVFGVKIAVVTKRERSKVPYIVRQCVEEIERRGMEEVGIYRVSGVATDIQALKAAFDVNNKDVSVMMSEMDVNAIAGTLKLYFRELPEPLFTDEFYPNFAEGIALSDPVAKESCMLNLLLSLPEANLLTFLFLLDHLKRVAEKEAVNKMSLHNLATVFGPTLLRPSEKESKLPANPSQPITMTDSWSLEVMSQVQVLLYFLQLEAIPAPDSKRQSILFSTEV
T2 sequence (Q96SW2 whole entry, looked up): as the sequence (Q96SW2 whole entry, looked up) above

[3] = biological target: T2, Protein cereblon/Tyrosine-protein kinase ABL1/Breakpoint cluster region protein (Homo sapiens); experiment: Protac activity at CRBN/BCR-ABL in human K562 cells assessed as reduction in BCR-ABL protein levels at 50 to 250 nM incubated for 24 hrs by Western blot analysis; assay type: cell-based
How it was run: (§1)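 K562 cells were exposed for 24 h to a concentration gradient of the trans or cis form. BCR-ABL and ABL protein levels were assessed by Western blot in a dose-effect design.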

[4] = biological target: T1, Protein cereblon/Tyrosine-protein kinase ABL1 (Homo sapiens); experiment: Protac activity at CRBN/ABL in human K562 cells assessed as reduction in ABL protein levels at 50 to 250 nM incubated for 24 hrs by Western blot analysis; assay type: cell-based
How it was run: as §1

[5] = biological target: T1, Protein cereblon/Tyrosine-protein kinase ABL1 (Homo sapiens); experiment: Protac activity at CRBN/ABL in human K562 cells assessed as reduction in ABL protein levels pre-treated with lenalidomide followed by compound addition at 250 nM incubated for 24 hrs by Western blot analysis; assay type: cell-based
[6] = biological target: T2, Protein cereblon/Tyrosine-protein kinase ABL1/Breakpoint cluster region protein (Homo sapiens); experiment: Protac activity at CRBN/BCR-ABL in human K562 cells assessed as reduction in BCR-ABL protein levels pre-treated with lenalidomide followed by compound addition at 250 nM incubated for 24 hrs by Western blot analysis; assay type: cell-based
[7] = Drug metabolism assessed as photoisomerization to cis-isomer after exposure to white light light up to 240 mins by UV-visible absorption spectra analysis
[8] = Half life for spontaneous thermal relaxation under dark condition at 25 degC; assay type: physicochemical
HCT-116 = experiment: Cytotoxicity against human HCT116 cells assessed as inhibition of cell viability incubated for 48 hrs by Cell-titer-Glo luminescent cell viability assay; assay type: functional, cell-based
MCF7 = experiment: Cytotoxicity against human MCF7 cells assessed as inhibition of cell viability incubated for 48 hrs by Cell-titer-Glo luminescent cell viability assay; assay type: functional, cell-based
[9] = biological target: T2, Protein cereblon/Tyrosine-protein kinase ABL1/Breakpoint cluster region protein (Homo sapiens); experiment: Protac activity at CRBN/BCR-ABL in human K562 cells assessed as reduction in BCR-ABL protein levels at 250 nM incubated for 10 hrs by Western blot analysis; assay type: cell-based
How it was run: (§2)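 Time-course in K562 cells at a fixed 250 nM PROTAC, run separately with the trans and cis forms. Cells were harvested at several time points. BCR-ABL and ABL protein levels were read by Western blot.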

[10] = biological target: T2, Protein cereblon/Tyrosine-protein kinase ABL1/Breakpoint cluster region protein (Homo sapiens); experiment: Protac activity at CRBN/BCR-ABL in human K562 cells assessed as reduction in BCR-ABL protein levels incubated for 24 hrs by Western blot analysis
[11] = biological target: T1, Protein cereblon/Tyrosine-protein kinase ABL1 (Homo sapiens); experiment: Protac activity at CRBN/ABL in human K562 cells assessed as reduction in ABL protein levels incubated for 24 hrs followed by exposure to white light up to 24 hrs by Western blot analysis; assay type: cell-based
[12] = biological target: T2, Protein cereblon/Tyrosine-protein kinase ABL1/Breakpoint cluster region protein (Homo sapiens); experiment: Protac activity at CRBN/BCR-ABL in human K562 cells assessed as reduction in BCR-ABL protein levels at 250 nM incubated for 32 hrs by Western blot analysis; assay type: cell-based; parameters: scale not given: the % may be the effect or the level left
How it was run: as §2

K562 [13] = experiment: Antiproliferative activity against human K562 cells assessed as inhibition of cell proliferation incubated for 48 hrs by CCK8 assay; assay type: functional, cell-based; details: K562, 48 h
[14] = biological target: T2, Protein cereblon/Tyrosine-protein kinase ABL1/Breakpoint cluster region protein (Homo sapiens); experiment: Protac activity at CRBN/BCR-ABL in human K562 cells assessed as reduction in BCR-ABL protein levels incubated for 24 hrs followed by exposure to UV-C light every 4 hrs by Western blot analysis; assay type: cell-based
How it was run: (§3)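 K562 cells were treated with the trans form for 24 h, then moved to fresh medium and split into two groups. One group was exposed to UV-C light every 4 h and harvested. The control group was harvested without irradiation at 0, 4, 8, 12, 16 and 24 h. Proteins were read by Western blot.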

[15] = Drug metabolism assessed as photoisomerization to cis-isomer after exposure to UV-C light and measured after 1 hr by UV-visible absorption spectra analysis
[16] = Stability in presence of 20 mM of GSH reduced in DMSO/PBS buffer (1:1) solution incubated for 48 hrs; assay type: physicochemical
[17] = Drug metabolism assessed as photoisomerization to cis-isomer after exposure to UV-C light and measured up to 120 mins by UV-visible absorption spectra analysis
K562 [18] = experiment: Cytotoxicity against human K562 cells assessed as inhibition of cell viability incubated for 48 hrs by Cell-titer-Glo luminescent cell viability assay; assay type: functional, cell-based; details: K562, 48 h
[19] = biological target: T1, Protein cereblon/Tyrosine-protein kinase ABL1 (Homo sapiens); experiment: Protac activity at CRBN/ABL in human K562 cells assessed as reduction in ABL protein levels incubated for 24 hrs by Western blot analysis
[20] = biological target: T2, Protein cereblon/Tyrosine-protein kinase ABL1/Breakpoint cluster region protein (Homo sapiens); experiment: Protac activity at CRBN/BCR-ABL in human K562 cells assessed as reduction in BCR-ABL protein levels pre-treated with ABL inhibitor dasatinib followed by compound addition at 250 nM incubated for 24 hrs by Western blot analysis; assay type: cell-based
[21] = biological target: T1, Protein cereblon/Tyrosine-protein kinase ABL1 (Homo sapiens); experiment: Protac activity at CRBN/ABL in human K562 cells assessed as reduction in ABL protein levels at 250 nM incubated for 32 hrs by Western blot analysis; assay type: cell-based; parameters: scale not given: the % may be the effect or the level left
How it was run: as §2

[22] = biological target: T2, Protein cereblon/Tyrosine-protein kinase ABL1/Breakpoint cluster region protein (Homo sapiens); experiment: Protac activity at CRBN/BCR-ABL in human K562 cells assessed as reduction in BCR-ABL protein levels incubated for 24 hrs followed by exposure to white light up to 24 hrs hrs by Western blot analysis; assay type: cell-based
How it was run: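 Cells were preincubated with the cis form while shielded from light, then moved to fresh medium and exposed to visible light. BCR-ABL was followed over time by Western blot.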

[23] = biological target: T2, Protein cereblon/Tyrosine-protein kinase ABL1/Breakpoint cluster region protein (Homo sapiens); experiment: Protac activity at CRBN/BCR-ABL in human K562 cells assessed as reduction in BCR-ABL protein levels at 250 nM incubated for 4 hrs by Western blot analysis; assay type: cell-based; details: in the assay text read “10 hrs” for “4 hrs”
How it was run: as §2

[24] = biological target: T1, Protein cereblon/Tyrosine-protein kinase ABL1 (Homo sapiens); experiment: Protac activity at CRBN/ABL in human K562 cells assessed as reduction in ABL protein levels pre-treated with ABL inhibitor dasatinib followed by compound addition at 250 nM incubated for 24 hrs by Western blot analysis; assay type: cell-based
[25] = biological target: T1, Protein cereblon/Tyrosine-protein kinase ABL1 (Homo sapiens); experiment: Protac activity at CRBN/ABL in human K562 cells assessed as reduction in ABL protein levels at 250 nM incubated for 4 hrs by Western blot analysis; assay type: cell-based
How it was run: as §2

[26] = biological target: T1, Protein cereblon/Tyrosine-protein kinase ABL1 (Homo sapiens); experiment: Protac activity at CRBN/ABL in human K562 cells assessed as reduction in ABL protein levels pre-treated with NEDD8-activating enzyme (NAE) inhibitor MLN4924 followed by compound addition at 250 nM incubated for 24 hrs by Western blot analysis; assay type: cell-based
K562 [27] = experiment: Effect on ABL gene expression in human K562 cells at 50 to 500 nM incubated for 36 hrs by RT-qPCR analysis; assay type: ADME, cell-based; details: k562, 36 h, 0.5 µM
[28] = biological target: T1, Protein cereblon/Tyrosine-protein kinase ABL1 (Homo sapiens); experiment: Protac activity at CRBN/ABL in human K562 cells assessed as reduction in ABL protein levels at 250 nM incubated for 10 hrs by Western blot analysis; assay type: cell-based
How it was run: as §2

[29] = biological target: T2, Protein cereblon/Tyrosine-protein kinase ABL1/Breakpoint cluster region protein (Homo sapiens); experiment: Protac activity at CRBN/BCR-ABL in human K562 cells assessed as reduction in BCR-ABL protein levels pre-treated with NEDD8-activating enzyme (NAE) inhibitor MLN4924 followed by compound addition at 250 nM incubated for 24 hrs by Western blot analysis; assay type: cell-based
[30] = biological target: T1, Protein cereblon/Tyrosine-protein kinase ABL1 (Homo sapiens); experiment: Protac activity at CRBN/ABL in human K562 cells assessed as reduction in ABL protein levels incubated for 24 hrs followed by exposure to UV-C light every 4 hrs by Western blot analysis; assay type: cell-based
How it was run: as §3

A549 = experiment: Cytotoxicity against human A549 cells assessed as inhibition of cell viability incubated for 48 hrs by Cell-titer-Glo luminescent cell viability assay; assay type: functional, cell-based
[31] = biological target: T1, Protein cereblon/Tyrosine-protein kinase ABL1 (Homo sapiens); experiment: Protac activity at CRBN/ABL in human K562 cells assessed as reduction in ABL protein levels at 500 nM incubated for 24 hrs by Western blot analysis
[32] = biological target: T2, Protein cereblon/Tyrosine-protein kinase ABL1/Breakpoint cluster region protein (Homo sapiens); experiment: Protac activity at CRBN/BCR-ABL in human K562 cells assessed as reduction in BCR-ABL protein levels at 500 nM incubated for 24 hrs by Western blot analysis

- Activity [1]: Active
- Activity [2]: Active
Structure (SMILES): Cc1nc(Nc2ncc(C(=O)Nc3c(C)cccc3Cl)s2)cc(N2CCN(CCOc3ccc(/N=N/c4ccc(C(=O)Nc5cccc6c5CN(C5CCC(=O)NC5=O)C6=O)cc4)cc3)CC2)n1 (stereo unspecified)

- Activity [3]: inactive
- Activity [4]: inactive
Structure (SMILES): Cc1nc(Nc2ncc(C(=O)Nc3c(C)cccc3Cl)s2)cc(N2CCN(CCCCOc3ccc(/N=N/c4ccc(C(=O)Nc5cccc6c5CN(C5CCC(=O)N(C)C5=O)C6=O)cc4)cc3)CC2)n1 (single isomer, unassigned; (-))

- Activity [5]: inactive
- Activity [6]: inactive
- t1/2 [8]: 10.3 h
- Activity [1]: Active
- Activity [9]: Active
- Activity [10]: Dose-dependent effect
- Activity [11]: Active
- Activity [12]: > 90%
- IC50 (K562 [13]): 0.068 µM
- Activity [14]: inactive
- Activity [2]: Active
- Stability [16]: Stable
- Activity [19]: Dose-dependent effect
- Activity [20]: inactive
- Activity [21]: > 90%
- Activity [22]: Active
- Activity [23]: Active
- Activity [24]: inactive
- Activity [25]: Active
- Activity [26]: inactive
- Activity [28]: Active
- Activity [29]: inactive
- Activity [30]: inactive
Structure (SMILES): Cc1nc(Nc2ncc(C(=O)Nc3c(C)cccc3Cl)s2)cc(N2CCN(CCCCOc3ccc(/N=N/c4ccc(C(=O)Nc5cccc6c5CN(C5CCC(=O)NC5=O)C6=O)cc4)cc3)CC2)n1 (stereo unspecified)
- Drug metabolism [7]: Metabolite detected
- Activity (HCT-116): inactive
- Activity (MCF7): inactive
- Drug metabolism [15]: Metabolite detected
- Drug metabolism [17]: Metabolite detected
- EC50 (K562 [18]): 0.028 µM
- Activity (K562 [27]): Non-Toxic
- Activity (A549): inactive

- Activity [31]: inactive
- Activity ([11]; TDE = time-dependent effect): Tde
- Activity [12]: inactive
- Activity [32]: inactive
- Activity [21]: inactive
- Activity ([22]; TDE = time-dependent effect): Tde
Structure (SMILES): Cc1nc(Nc2ncc(C(=O)Nc3c(C)cccc3Cl)s2)cc(N2CCN(CCCCOc3ccc(/N=N\c4ccc(C(=O)Nc5cccc6c5CN(C5CCC(=O)NC5=O)C6=O)cc4)cc3)CC2)n1 (stereo unspecified)
